{"source": "ChEMBL document CHEMBL4038302", "about": "“Fibroblast Activation Protein α Activated Tripeptide Bufadienolide Antitumor Prodrug with Reduced Cardiotoxicity” (J Med Chem, 2017)", "key": {"MDA-MB-435": {"system": "MDA-MB-435", "assay": "Antiproliferative activity against wild type human MDA-MB-435 cells expressing FAP-alpha incubated for 48 hrs by MTT assay", "format": "functional, cell-based", "settings": "MDA-MB-435, 48 h", "in_short": "(§1)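 Cells grown in DMEM with 10% FBS and 1% penicillin-streptomycin at 37 °C, 5% CO2; 10% heat-inactivated FBS used during cytotoxicity testing to exclude serum FAP activity. Viability read by MTT; IC50 as mean ± SEM of at least three independent experiments. Transfected lines were made from MDA-MB-231 with human FAPα plasmid or empty pCMV6-Entry vector and checked by Western blot at 48 h.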"}, "MDA-MB-231 [1]": {"system": "MDA-MB-231", "assay": "Antiproliferative activity against human MDA-MB-231 cells transfected with pCMV6 incubated for 48 hrs by MTT assay", "format": "functional, cell-based", "settings": "MDA-MB-231, 48 h", "in_short": "as §1"}, "Mus musculus [2]": {"system": "Mus musculus", "assay": "Cardiotoxicity in BALB/C nude mouse xenografted with human MDA-MB-231 cells assessed as cytoplasmic vacuolization at 12 umol/kg, iv administered starting on day 5 measured after day 22 by hematoxylin-eosin staining-based assay", "format": "toxicity, organism-based", "settings": "in vivo", "in_short": "(§2)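 Tissues from dosed xenograft mice fixed for 24 h and paraffin-embedded. Sections of 5 μm, H&E stained; heart, liver, spleen, lung, kidney and femur examined by a pathologist blind to treatment.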"}, "[3]": {"assay": "(§3) In vivo prodrug activation in tumor of BALB/C nude mouse xenografted with human MDA-MB-231 cells assessed as FAP-alpha mediated (S)-((3S,5R,8R,9S,10S,11S,13R,14S,17R)-11,14-dihydroxy-10,13-dimethyl-12-oxo-17-(2-oxo-2H-pyran-5-yl)hexadecahydro-1H-cyclopenta[a]phenanthren-3-yl) 2-amino-3-(1H-indol-3-yl)propanoate formation at 40 umol/L by LC-MS/MS analysis", "set-up": "species or system Neoplasm", "in_short": "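Tumour and heart tissue weighed and homogenized on ice in PBS, pH 7.4, then incubated with prodrug at 40 μmol/L. Bufalin at 2 μmol/L added as internal standard; reaction stopped with acetonitrile and spun at 18 000g for 30 min. Active form quantified by LC-MS/MS against a standard curve of 0.625–40 μmol/L; mean ± SEM of three samples.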"}, "Mus musculus [4]": {"system": "Mus musculus", "assay": "Hepatotoxicity in BALB/C nude mouse xenografted with human MDA-MB-231 cells at 12 umol/kg, iv administered starting on day 5 measured after day 22 by hematoxylin-eosin staining-based assay", "format": "toxicity, organism-based", "settings": "in vivo", "in_short": "as §2"}, "Mus musculus [5]": {"system": "Mus musculus", "assay": "Toxicity in BALB/C nude mouse xenografted with human MDA-MB-231 cells assessed as histopathologic change in spleen at 12 umol/kg, iv administered starting on day 5 measured after day 22 by hematoxylin-eosin staining-based assay", "format": "organism-based", "settings": "in vivo", "in_short": "as §2"}, "Prolyl endopeptidase FAP": {"target": "T1, Prolyl endopeptidase FAP (Homo sapiens, UniProt Q12884)", "T1 sequence (Q12884 whole entry)": "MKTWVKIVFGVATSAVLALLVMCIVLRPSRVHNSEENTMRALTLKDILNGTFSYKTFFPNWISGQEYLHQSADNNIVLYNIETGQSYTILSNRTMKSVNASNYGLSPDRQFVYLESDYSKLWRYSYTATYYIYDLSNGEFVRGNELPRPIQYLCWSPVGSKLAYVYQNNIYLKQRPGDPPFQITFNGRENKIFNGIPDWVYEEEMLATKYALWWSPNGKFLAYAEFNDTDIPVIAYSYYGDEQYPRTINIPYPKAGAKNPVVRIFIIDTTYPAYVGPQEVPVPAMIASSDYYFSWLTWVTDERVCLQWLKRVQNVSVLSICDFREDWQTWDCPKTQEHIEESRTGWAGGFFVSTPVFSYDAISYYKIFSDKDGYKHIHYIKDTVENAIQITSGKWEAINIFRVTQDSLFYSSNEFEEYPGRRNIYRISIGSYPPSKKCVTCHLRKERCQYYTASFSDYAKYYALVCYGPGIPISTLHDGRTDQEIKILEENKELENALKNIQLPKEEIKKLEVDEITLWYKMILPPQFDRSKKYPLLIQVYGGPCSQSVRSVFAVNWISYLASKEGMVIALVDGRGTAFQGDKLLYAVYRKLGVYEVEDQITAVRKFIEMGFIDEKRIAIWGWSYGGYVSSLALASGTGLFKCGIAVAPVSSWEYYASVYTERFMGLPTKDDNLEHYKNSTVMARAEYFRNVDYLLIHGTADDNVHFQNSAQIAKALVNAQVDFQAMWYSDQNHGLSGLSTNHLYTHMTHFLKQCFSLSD", "assay": "Prodrug activation assessed as recombinant human FAP-alpha mediated (S)-((3S,5R,8R,9S,10S,11S,13R,14S,17R)-11,14-dihydroxy-10,13-dimethyl-12-oxo-17-(2-oxo-2H-pyran-5-yl)hexadecahydro-1H-cyclopenta[a]phenanthren-3-yl) 2-amino-3-(1H-indol-3-yl)propanoate formation by measuring intrinsic clearance at 40 umol/L […] by UPLC-MS/MS analysis", "settings": "40 µM"}, "Mus musculus [6]": {"system": "Mus musculus", "assay": "Cardiotoxicity in BALB/C nude mouse xenografted with human MDA-MB-231 cells assessed as change in left ventricular internal systole dimension at 12 umol/kg, iv administered starting on day 5 measured after day 22 by echocardiography", "format": "toxicity, organism-based", "settings": "in vivo", "in_short": "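Same MDA-MB-231 xenograft mice, given daily iv doses in 5% HS15 from day 5. After 22 days of dosing, transthoracic echocardiography with a 21 MHz transducer under 1.5% isoflurane, supine. M-mode images taken from the parasternal short-axis view at the papillary muscle; IVSd, IVSs, LVIDd and LVIDs derived, n = 6.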"}, "Mus musculus [7]": {"system": "Mus musculus", "assay": "Nephrotoxicity in BALB/C nude mouse xenografted with human MDA-MB-231 cells at 12 umol/kg, iv administered starting on day 5 measured after day 22 by hematoxylin-eosin staining-based assay", "format": "toxicity, organism-based", "settings": "in vivo", "in_short": "as §2"}, "Mus musculus [8]": {"system": "Mus musculus", "assay": "Toxicity in BALB/C nude mouse xenografted with human MDA-MB-231 cells assessed as histopathologic change in femur at 12 umol/kg, iv administered starting on day 5 measured after day 22 by hematoxylin-eosin staining-based assay", "format": "organism-based", "settings": "in vivo", "in_short": "as §2"}, "Mus musculus [9]": {"system": "Mus musculus", "assay": "Toxicity in BALB/C nude mouse xenografted with human MDA-MB-231 cells assessed as abnormal food intake at 12 umol/kg, iv administered starting on day 5 measured after day 22", "format": "organism-based", "settings": "in vivo"}, "MDA-MB-231 [10]": {"system": "MDA-MB-231", "assay": "Induction of apoptosis in human MDA-MB-231 cells xenografted in BALB/C nude mouse at 4 umol/kg, iv administered starting on day 5 measured after day 22 by tunnel assay relative to control", "format": "functional", "settings": "in the assay text read “12 umol/kg” for “4 umol/kg”", "in_short": "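Paraffin tumour sections from dosed xenograft mice stained by in situ cell death detection (TUNEL), examined blind to treatment. Percentage of apoptotic cells quantified by image analysis. Mean ± SEM, n = 6, versus the 5% HS15 control.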"}, "[11]": {"assay": "as §3, with “Ratio of invivo” for “In vivo”, “formation in absence of talabostat to FAP-alpha mediated (S)-((3S,5R,8R,9S,10S,11S,13R,14S,17R)-11,14-dihydroxy-10,13-dimethyl-12-oxo-17-(2-oxo-2H-pyran-5-yl)hexadecahydro-1H-cyclopenta[a]phenanthren-3-yl) 2-amino-3-(1H-indol-3-yl)propanoate formation in presence of talabostat” for “formation”", "set-up": "species or system Neoplasm"}, "MDA-MB-231 [12]": {"system": "MDA-MB-231", "assay": "Antitumor activity against human MDA-MB-231 cells xenografted in BALB/C nude mouse at 4 umol/kg, iv administered starting on day 5 measured after day 22 by Ki67 staining-based assay relative to control", "format": "functional", "in_short": "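Female BALB/C nude mice, MDA-MB-231 cells (1 × 10^7) injected subcutaneously in Matrigel–PBS 1:1. Daily iv dosing in 5% HS15 vehicle from day 5. Tumours fixed and paraffin-embedded, 5 μm sections, anti-Ki67 IHC, read blind by a pathologist. Proliferative index by image analysis, n = 6. Compared with 5% HS15 control by one-way ANOVA and Tukey's test.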"}}}
{"molecule": "C[C@]12CC[C@H](OC(=O)[C@H](Cc3c[nH]c4ccccc34)NC(=O)[C@@H]3CCCN3C(=O)CNC(=O)OCc3ccccc3)C[C@H]1CC[C@@H]1[C@@H]2[C@H](O)C(=O)[C@]2(C)[C@@H](c3ccc(=O)oc3)CC[C@]12O", "values": [{"measurement": "IC50", "setting": "MDA-MB-435", "value": 10.6, "unit": "nM"}, {"measurement": "IC50", "setting": "MDA-MB-231 [1]", "value": 24, "unit": "nM"}, {"measurement": "Activity", "setting": "Mus musculus [2]", "value": "Non-Toxic"}, {"measurement": "Drug metabolism", "setting": "[3]", "value": 19.82, "unit": "µmol/L"}, {"measurement": "Activity", "setting": "Mus musculus [4]", "value": "Non-Toxic"}, {"measurement": "Activity", "setting": "Mus musculus [5]", "value": "Non-Toxic"}, {"measurement": "CL", "setting": "Prolyl endopeptidase FAP", "value": 65890, "unit": "µL/min/mg"}, {"measurement": "Activity", "setting": "Mus musculus [6]", "value": "Non-Toxic"}, {"measurement": "Activity", "setting": "Mus musculus [7]", "value": "Non-Toxic"}, {"measurement": "Activity", "setting": "Mus musculus [8]", "value": "Non-Toxic"}, {"measurement": "Activity", "setting": "Mus musculus [9]", "value": "Non-Toxic"}, {"measurement": "fold change (FC)", "setting": "MDA-MB-231 [10]", "value": 5}, {"measurement": "Ratio", "setting": "[11]", "value": 20}, {"measurement": "Activity", "setting": "MDA-MB-231 [12]", "value": "45 - 50%"}]}
